High-throughput results as filed in PubChem BioAssay.
MC4R antag cAMP: blocks human MC4R cAMP signaling; AID 540295; MC4R-expressing cells, MTII-stimulated cAMP, LANCE TR-FRET; inhibition, % at 6.5 µM; 360,000 tested, 0.48% active;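 active means inhibition above its plate's cutoff, the mean of tested wells on that plate plus 3 SD, cut at about 29% in these data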;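 further: 0% = Melanotan II alone and 100% = Melanotan II plus saturating MCL0020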
Target sequence (P32245 whole entry, looked up): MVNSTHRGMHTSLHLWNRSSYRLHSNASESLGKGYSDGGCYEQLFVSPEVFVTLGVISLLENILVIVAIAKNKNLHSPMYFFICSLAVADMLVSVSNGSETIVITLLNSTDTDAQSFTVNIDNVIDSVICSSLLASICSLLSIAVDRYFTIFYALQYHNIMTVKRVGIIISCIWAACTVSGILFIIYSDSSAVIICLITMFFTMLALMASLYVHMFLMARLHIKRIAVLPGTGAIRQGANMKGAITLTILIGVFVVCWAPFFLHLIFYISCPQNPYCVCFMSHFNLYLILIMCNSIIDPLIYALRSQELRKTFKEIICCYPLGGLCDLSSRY
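Assay system: U2OS cells stably expressing human melanocortin 4 receptor (MC4R) / Dosing: 6.5 µM / Timing: compound 30 min, challenge 1 h, detection 1 h / Measured by: Eu-cAMP/anti-cAMP TR-FRET, emission 671 nm / Replicates: singlicate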
MC4R ag barr: activates human MC4R beta-arrestin recruitment | U2OS MC4R beta-arrestin complementation, luminescence; percent of melanotan II response, DMSO zero | activation, % at 8.9 µM | 360,000 tested, 0.98% active;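 active means activation above a per-plate cutoff, the mean activation of sample wells on that plate plus 3 SD, cut at about 8% in these data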
OPRM1-OPRD1 ag: OPRM1-OPRD1 heterodimerization agonism; cells, luminescence; activation, % at 9.3 µM; 340,000 tested, 0.3% active; in the data active means activation above about 18%;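 further: 0% = vehicle-treated cells and 100% = reference agonist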
HTR5A inv ag: HTR5A inverse agonism, opioid heterodimer counter-screen. HTR5A cell line, luminescence. AID 504634. inhibition, % at 9.3 µM. P47898. 340,000 tested, 0.083% active; in the data active means inhibition mostly above about 23%, no sharp cut-off; inactive means mostly below about 18%;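 further: 0% = cells with DMSO and 100% = no-cell wells with DMSO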
HTR5A ag ctr: activates human HTR5A in OPRM1-OPRD1 agonist counter-screen | HTR5A agonist assay, luminescence, cell-based | activation, % at 9.3 µM | 340,000 tested, 0.61% active; in the data active means activation mostly above about 9.5%, no sharp cut-off; inactive means mostly below about 7.6%;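 further: 0% = cells with vehicle only and 100% = reference agonist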
MOR-DOR inv ag: inverse agonist of human OPRM1-OPRD1 heterodimerization | P35372+P41143 | cell-based MOR-DOR heterodimer luminescence, inverse agonism | inhibition, % at 9.3 µM | 340,000 tested, 0.21% active; in the data active means inhibition above about 22%, passing the limit was not always enough;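 further: 0% = cells with DMSO and 100% = wells without cells with DMSO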
MC4R barr conf: human MC4R beta-arrestin agonism confirmation; shares compounds with MC4R ag barr; U2OS MC4R beta-arrestin recruitment, luminescence; scaled DMSO 0%, Melanotan II 100%; activation, % at 8.9 µM; 2,400 tested, 31% active;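 active means mean activation across replicates above the hit cutoff set in the earlier primary screen, cut at about 8% in these data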
MOR-DOR barr ag: activates mu-delta opioid heterodimer, MC4R agonist counter-screen | shares compounds with MC4R ag barr | U2OS PathHunter beta-arrestin, beta-gal luminescence; percent of deltorphin B response, DMSO zero | activation, % at 9.2 µM | 2,400 tested, 5.8% active | AID 602194;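 active means mean activation across replicates exceeds the hit threshold derived in the earlier primary screen, cut at about 18% in these data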;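 further: 100% = deltorphin B at 0.9 µM final and 0% = DMSO alone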
The depositor's hits bear a star; / = no result shown. Rows were chosen to be rich in hits. Some 2.4% of all compounds tested hit in one or more screens of this group.

SMILES	MC4R antag cAMP	MC4R ag barr	OPRM1-OPRD1 ag	HTR5A inv ag	HTR5A ag ctr	MOR-DOR inv ag	MC4R barr conf	MOR-DOR barr ag
COc1ccccc1OCC(=O)Nc1cccc(-c2nc3ccccc3o2)c1	9	15*	7	-28	11	-42	5	3
O=C(Nc1nnc(SCc2ccccc2)s1)c1cc2c(s1)CCCC2	-3	20*	-2	21	1	12	8.3*	3
Cc1ccc(N(C(=O)c2snc(C(N)=O)c2N)C(C(=O)NC2CCCC2)c2ccncc2)cc1 (stereo unspecified)	12	2	-1	7	0	6	/	/
CCCCCc1ccc(OCCCC[n+]2ccccc2)c(CCCCC)c1	16	10*	-3	5	9	14	8.3*	2
COc1cccc(COC(=O)c2ccc3c(c2)NC(=O)C(C)S3)c1OC (stereo unspecified)	2	19*	2	-14	5	-10	3	9
O=C(O)/C=C/C(=O)N(CC1CCCO1)C1CC(=O)N(c2c(Cl)cccc2Cl)C1=O (stereo unspecified)	4	-2	-1	4	-1	7	/	/
COc1ccc(NC(=O)Nc2nnc(-c3cccs3)s2)cc1	-2	13*	1	-3	1	-7	0	5
O=C(CSCc1ccc(Cl)cc1Cl)Nc1ccc(O)cc1C(=O)O	11	3	-1	-19	5	7	/	/
CCN(CC)S(=O)(=O)c1ccc(C)c(NC(=O)COc2ccc(Cl)cc2Br)c1	-17	9.7*	-1	3	-1	7	29*	40*
Cc1ccc(-c2cc(-c3ccccc3)c(C#N)c(Br)n2)cc1	9	-1	1	31	2	-5	/	/
CCOC(CNC(=O)Cn1nc(C)c2ccccc21)OCC	-3	-5	0	4	2	-1	/	/
N#Cc1c2ccc(OCC(=O)NCc3ccco3)cc2n2ccccc12	12	14*	0	1	0	0	3	5
COc1ccc(C(NC(=O)C2CCN(CCOc3ccc(Cl)cc3Cl)CC2)c2cccs2)cc1 (stereo unspecified)	5	111*	/	/	/	/	32*	11
O=C(NC(=S)N1CCN(c2ccccc2)CC1)c1ccco1	3	-1	-2	-6	2	6	/	/
Cc1cc(S(=O)(=O)Nc2ccc(F)cc2)c(C)s1	-2	6	1	-2	1	-7	/	/
CCn1nc(NC(=O)c2cccnc2)c2cc3cccc(C)c3nc21	1	17*	12	-66	18*	-65	0	3
Nc1ccc(O)cc1C(=O)OCC(=O)c1ccc(C2CCCCC2)cc1	7	21*	7	-16	6	-43	12*	14
Cc1cccc(C(=O)Nc2sc3c(c2C#N)CCCCC3)c1	-2	17*	-1	3	5	6	-1	5
CCOc1ccccc1NC(=O)c1ccc2nc[nH]c2c1	-3	2	-1	-31	-1	4	/	/
Cc1cccc(OCC(=O)Nc2cccc(-c3nnc(-c4ccccc4)o3)c2)c1C	7	30*	4	-5	2	-27	15*	12
COc1ccccc1C(=O)O/N=C1/CCCc2c1ccc(OC)c2[N+](=O)[O-]	-1	20*	4	-14	11	-17	6	9
CCc1ccc2nc3c(c(C(=O)O)c2c1)CCC3	-1	0	-5	-7	-1	22	/	/
